Rows were chosen to be rich in hits. Some 1.6% of all compounds tested hit in one or more screens of this group.
SKN-1 block – C. elegans SKN-1 inhibition; C. elegans VP596 Pgst-4::GFP/RFP ratio, acrylamide-induced, 24 h; AID 624304; 0.49% of 360,000 active; inhibition, % at 21.8 µM;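 active = interference check ratio from 0.5 to 1.5 plus GFP to RFP signal ratio inhibition reaching or exceeding a fixed threshold, cut at about 30% in these data, passing the limit was not always enough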
MT1-MMP act inh – inhibitors of human MT1-MMP activation | P50281 | HT1080 RFP-PRO-GFP cells, GFP/RFP ratio fluorescence, overnight; percent of plate control window, DMSO zero | GFP/RFP ratio change, % at 20 µM | 0.061% of 360,000 active | AID 651647;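 active = GFP/RFP ratio change of at least 30% with cell ATP level not reduced by more than half and red fluorescence within 50% of control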
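Test system: HT1080 cells expressing an RFP-PRO-GFP fluorescent reporter construct / Compound dosing: single-point 20 µM compound, 1% DMSO / Schedule: cells overnight before dosing, compound overnight, 37 °C, 5% CO2 / Evaluation: GFP/RFP fluorescence ratio / Control set: DMSO and RFP-L50D-GFP cell wells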
Rin1-Abl PPI inh – human Rin1-Abl interaction inhibition. TR-FRET Rin1/Abl binding, biochemical. AID 588664. 0.4% of 360,000 active. inhibition, % at 7.35 µM. P00519+Q13671; in the data active = inhibition above about 5%, passing the limit was not always enough
Target sequence (P00519 whole entry, looked up): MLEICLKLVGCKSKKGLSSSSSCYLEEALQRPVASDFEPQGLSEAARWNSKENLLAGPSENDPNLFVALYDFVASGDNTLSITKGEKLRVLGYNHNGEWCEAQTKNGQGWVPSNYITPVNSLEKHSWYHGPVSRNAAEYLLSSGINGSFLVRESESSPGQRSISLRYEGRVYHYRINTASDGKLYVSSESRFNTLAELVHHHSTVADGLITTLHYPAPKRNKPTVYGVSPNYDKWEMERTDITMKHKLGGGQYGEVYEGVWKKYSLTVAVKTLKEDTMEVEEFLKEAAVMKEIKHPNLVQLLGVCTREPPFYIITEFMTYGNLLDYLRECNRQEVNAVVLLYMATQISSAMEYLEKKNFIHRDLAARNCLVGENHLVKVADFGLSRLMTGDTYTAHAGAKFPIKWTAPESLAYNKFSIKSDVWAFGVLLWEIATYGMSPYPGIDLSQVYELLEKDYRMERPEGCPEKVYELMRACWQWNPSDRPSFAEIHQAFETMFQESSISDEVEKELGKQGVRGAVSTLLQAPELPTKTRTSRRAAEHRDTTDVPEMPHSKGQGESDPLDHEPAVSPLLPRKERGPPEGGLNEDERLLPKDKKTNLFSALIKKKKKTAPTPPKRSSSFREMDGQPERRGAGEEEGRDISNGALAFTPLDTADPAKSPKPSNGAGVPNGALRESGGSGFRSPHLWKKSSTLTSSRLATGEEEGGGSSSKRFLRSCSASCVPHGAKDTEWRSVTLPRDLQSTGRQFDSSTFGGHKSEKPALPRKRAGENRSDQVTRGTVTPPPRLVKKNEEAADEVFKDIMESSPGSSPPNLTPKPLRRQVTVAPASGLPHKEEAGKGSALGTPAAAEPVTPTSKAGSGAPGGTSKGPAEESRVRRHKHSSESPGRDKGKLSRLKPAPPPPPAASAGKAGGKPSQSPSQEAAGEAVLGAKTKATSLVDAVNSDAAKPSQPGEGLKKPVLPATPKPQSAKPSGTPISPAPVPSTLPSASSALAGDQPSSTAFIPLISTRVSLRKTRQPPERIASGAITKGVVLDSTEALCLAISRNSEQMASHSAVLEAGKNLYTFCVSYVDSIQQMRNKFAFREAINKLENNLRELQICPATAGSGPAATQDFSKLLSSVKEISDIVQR
Target sequence (Q13671 whole entry, looked up): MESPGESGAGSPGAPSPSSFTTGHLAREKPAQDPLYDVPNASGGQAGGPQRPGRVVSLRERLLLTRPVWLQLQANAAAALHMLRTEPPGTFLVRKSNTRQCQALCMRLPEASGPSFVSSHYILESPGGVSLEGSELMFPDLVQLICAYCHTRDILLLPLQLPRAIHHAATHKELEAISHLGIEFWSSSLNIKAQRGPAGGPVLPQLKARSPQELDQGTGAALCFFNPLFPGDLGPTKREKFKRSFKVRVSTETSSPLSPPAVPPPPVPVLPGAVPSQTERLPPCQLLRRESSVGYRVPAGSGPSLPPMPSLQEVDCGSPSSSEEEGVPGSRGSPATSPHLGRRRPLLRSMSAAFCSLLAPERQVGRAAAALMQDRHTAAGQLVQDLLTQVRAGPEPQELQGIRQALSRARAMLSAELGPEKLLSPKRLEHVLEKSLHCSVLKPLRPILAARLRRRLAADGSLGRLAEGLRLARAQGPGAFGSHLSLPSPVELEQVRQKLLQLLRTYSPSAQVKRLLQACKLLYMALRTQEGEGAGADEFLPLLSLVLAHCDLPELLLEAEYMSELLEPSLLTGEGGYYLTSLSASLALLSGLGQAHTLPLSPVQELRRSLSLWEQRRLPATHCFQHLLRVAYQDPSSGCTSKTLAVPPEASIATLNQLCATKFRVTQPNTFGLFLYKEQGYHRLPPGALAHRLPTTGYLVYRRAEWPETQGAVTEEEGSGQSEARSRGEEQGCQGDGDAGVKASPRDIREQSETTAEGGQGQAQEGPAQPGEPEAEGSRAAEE
TbMetRS inhib – Trypanosoma brucei MetRS inhibition | inhibition, % at 11.9 µM | AID 624268 | 0.4% of 360,000 active | purified T. brucei MetRS, ATP depletion, Kinase-Glo luminescence;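 active = inhibition above a per-plate cutoff of the control wells' mean inhibition plus 3 SD, cut at about 5.5% in these data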
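Material: parasite MetRS enzyme / Replication: singlicate, one well per compound / Signal: luminescence of leftover ATP / Schedule: 2 h aminoacylation at 25 °C after 15 min preincubation / Medium: HEPES-MgCl2-KCl buffer plus DTT, spermine, BSA, pyrophosphatase / Doses: 11.9 µM single point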
Arrestin-AP2 inh – human beta-arrestin and AP2 interaction inhibition; FITC-arrestin peptide / GST-AP2 beads, flow cytometry; AP2 beta2 appendage carries R879A mutation; inhibition, % at 10 µM; 0.31% of 340,000 active; AID 504490;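 active = inhibition above a set limit, near 3 SD of compounds lacking own fluorescence, cut at about 54% in these data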
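Material – AP2 appendage R879A on GSH beads · Buffer or medium – PBS with 0.05% Tween 20 and 0.1% BSA · Probe or stimulus – fluorescein-tagged arrestin peptide at 50 nM final · Incubation – compound with beads 12 min RT, then probe 1 h RT · Detection – high-throughput flow cytometry of beads, ex 488, em 535 nm · Evaluation – percent response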
Arr AP2 CP1 – inhibitors of human beta-arrestin and AP2 interaction; shares compounds with Arrestin-AP2 inh; GST-AP2 beads, FITC arrestin peptide binding, flow cytometry; GST-fused beta2-adaptin appendage, R879A mutant; inhibition, % at 10 µM; 2% of 1,300 active; AID 504908;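 active = inhibition above a set limit, roughly 3 SD of non-fluorescent compound noise, cut at about 38% in these data; inactive = inhibition at or below that limit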;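 also: loss of bead fluorescence from 50 nM FITC arrestin peptide bound to appendage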
GST-FITC bead – disrupts GST binding to glutathione beads, arrestin-AP2 artifact | inhibition, % at 10 µM | 2% of 1,300 active | shares compounds with Arrestin-AP2 inh | GST-fluorescein binding to GSH beads, fluorescence, counter-screen;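 active = inhibition above 50%, about 3 SD of the inhibition seen with non-fluorescent compounds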;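 also: fluorescein maleimide labelled GST captured on 4 micron glutathione beads; higher means more loss of bead fluorescence from quenching or blocked binding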
Rin1 Abl conf – Rin1-Abl interaction inhibition confirmation; shares compounds with Rin1-Abl PPI inh; TR-FRET Rin1-Abl binding, purified proteins; inhibition, % at 7.35 µM; 49% of 1,300 active
GFP quench – GFP fluorescence interference artifact | shares compounds with Rin1-Abl PPI inh | inhibitors/quenchers counterscreen | inhibition, % at 6.75 µM | 8.5% of 1,300 active | AID 602125;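 also: ABL1-eGFP fusion protein alone without its partner RIN1-SBP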
GFP quench DR – counter-screen for Rin1-Abl inhibitors: GFP quenchers, dose response. AID 602182. 230 tested, under 10 active. shares compounds with Rin1-Abl PPI inh. IC50, µM. GFP fluorescence interference/quenching counterscreen; call rule not given here;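 also: ABL1-eGFP fusion protein alone without its RIN1 binding partner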
A number is an active result; n = inactive; x = no result shown. Rule as the data show it, unless noted: active = inhibition above about 6.5%; inactive = the rest.

SMILES	SKN-1 block	MT1-MMP act inh	Rin1-Abl PPI inh	TbMetRS inhib	Arrestin-AP2 inh	Arr AP2 CP1	GST-FITC bead	Rin1 Abl conf	GFP quench	others
Cc1ccc2c(C)c(C(=O)N3CCN(c4ncccn4)CC3)oc2c1C	n	n	n	n	n	x	x	x	x
CN1CCc2cccc3c2[C@@H]1Cc1ccc(O)c(O)c1-3	n	n	17.3	n	n	x	x	11.7	13.1
O=C(Nc1cccc(S(=O)(=O)N2CCOCC2)c1)c1ccc(=O)[nH]c1	n	n	n	n	n	n	n	x	x
CCC(=O)Nc1c(C#N)c2nc3ccccc3nc2n1C1CCCCC1	n	n	n	n	75	n	n	x	x
CC(C)(C)C(C(=O)NCc1ccccc1)N1CCN(CCN2CCOCC2)CC1 (stereo not given)	n	x	x	n	x	x	x	x	x
CC1CC(=O)Nc2ccccc2N1S(=O)(=O)c1ccc(Cl)cc1 (stereo not given)	n	n	n	n	n	x	x	x	x
CC(C)CCN1CCC(CN2C(=O)C(=O)NC[C@@H]2CC(C)C)CC1	n	n	n	n	x	x	x	x	x
COC(=O)c1cc2c(ccc3ccccc32)oc1=O	n	n	n	n	n	x	x	x	x
COc1ccc(C(C[N+](=O)[O-])c2c(C)[nH]n(-c3ccccc3)c2=O)cc1 (stereo not given)	n	n	10.5	n	n	x	x	6.6	n
O=C(O)c1ccc(CSc2nnc(-c3ccncc3)n2-c2ccc(Br)cc2)cc1	n	n	n	n	n	x	x	x	x
CO[C@H]1CN(C)C(=O)c2cc(NC(=O)c3ccccc3)ccc2OC[C@H](C)NC[C@@H]1C	n	n	x	n	x	x	x	x	x
CCOC(=O)CN1C(=O)NC2NC(=O)NC21 (stereo not given)	n	n	14.1	n	79.0	n	n	18.3	n	GFP quench DR=n
O=C(Nc1ccc(Br)cc1F)c1nc[nH]c1C(=O)N1CCc2ccccc2C1	n	n	n	n	x	x	x	x	x
O=C(c1ccccc1F)N(NC(=O)C(O)(c1ccccc1)c1ccccc1)c1ccccc1	n	n	n	n	87.0	n	n	x	x
CCC(=O)NC(c1cccs1)c1cc([N+](=O)[O-])c2cccnc2c1O (stereo not given)	n	n	10.4	n	n	x	x	6.3	9.3
CN(C)c1ncnc2c1ncn2[C@H]1CN(Cc2ccccc2)C[C@@H](CO)O1	n	n	n	n	x	x	x	x	x
Clc1cccc(Nc2ncnc3ccc(Br)cc23)c1	n	n	n	n	n	x	x	x	x
CN(C)C1(CNC(=O)c2cccc(S(=O)(=O)Nc3ccc(Br)cc3)c2)CCCCC1	n	n	n	n	n	n	n	x	x
O=C(CCC1CCCN(C(=O)c2ccc3cc[nH]c3c2)C1)NCc1ccc(F)c(F)c1 (stereo not given)	n	n	n	n	58	n	n	x	x
CCC(C)(C)n1nnnc1C(c1cccnc1)N1CCCc2ccccc21 (stereo not given)	n	n	43	n	n	x	x	48	n	GFP quench DR=n
COc1cc(C=C2CCCC(=Cc3ccc(OCC4CO4)c(OC)c3)C2=O)ccc1OCC1CO1 (stereo not given)	n	n	n	n	x	x	x	x	x
Cc1ccc(C2/C(=C(\O)c3ccc4c(c3)OCCO4)C(=O)C(=O)N2CC2CCCO2)cc1 (stereo not given)	n	n	8.5	n	58.5	n	n	n	n
C=CCN1C(=O)/C(=C/c2ccc(-c3ccc(F)cc3)o2)SC1=S	n	n	n	n	66.5	n	n	x	x
O=C(Nc1cccc(S(=O)(=O)N2CCCCC2)c1)c1cc(=O)[nH]c2ccccc12	n	n	n	n	n	n	n	x	x
O=C(O)c1ccc(-c2ncc[nH]2)cc1	n	n	9.3	n	n	x	x	n	n
SMILES	SKN-1 block	MT1-MMP act inh	Rin1-Abl PPI inh	TbMetRS inhib	Arrestin-AP2 inh	Arr AP2 CP1	GST-FITC bead	Rin1 Abl conf	GFP quench	others
O=C(NNC(=O)c1ccc(Cl)nc1)c1ccncc1	n	n	n	n	57.0	n	n	x	x
OC(c1ccccc1)c1nc(-c2cccc(C(F)(F)F)c2)cs1 (stereo not given)	n	n	n	n	x	x	x	x	x
COc1ccc(F)cc1C(=O)C1CCCN(Cc2cn(C)c3ccccc23)C1 (stereo not given)	n	n	9.9	n	54.5	n	n	n	n
CCOC(=O)C1=C(COC(=O)CC(C)c2ccccc2)NC(=O)NC1C (stereo not given)	n	n	n	n	n	n	n	x	x
CCN(CC)c1ccc(S(=O)(=O)N2CCOCC2)cc1NC(=O)C1CC1	n	n	9.4	n	n	x	x	n	n
Cc1c(NC(=O)c2ccc(N(C)S(=O)(=O)c3ccccc3)cc2)c(=O)n(-c2ccccc2)n1C	n	n	9.8	n	54.2	n	n	n	n
N#C/C(=C/c1cn(-c2ccccc2)nc1-c1cccc(S(=O)(=O)N2CCCC2)c1)C(=O)NCc1ccco1	n	n	n	n	n	x	x	x	x
COc1cc2c(cc1NC(=S)Nc1cccc3ccccc13)oc1ccccc12	n	n	n	n	n	x	x	x	x
NS(=O)(=O)c1ccc(N/N=C/c2ccc(O)c(O)c2O)c([N+](=O)[O-])c1	n	n	40.0	n	77.8	40.7	n	45.5	30.0
O=C1NC[C@@H](CCCCN2C[C@H](Cc3ccccc3)N(CC3CCCCC3)C(=O)C2=O)N(CC2CCCCC2)C1=O	n	n	x	n	x	x	x	x	x
CCOC(=O)[C@]12CCCC=C1N(CCc1ccc(OC)c(OC)c1)C(=O)[C@H](CC(=O)N1CCCCC1)C2	n	n	x	n	x	x	x	x	x
CCn1c(C)nc2cc(C(=O)N/N=C/c3ccc(O)c(O)c3O)ccc21	n	n	45	n	n	x	x	53	23
Oc1c(CN2CCOCC2)cc(COCc2ccccc2)c2cccnc12	n	n	10.8	n	n	x	x	n	n
